Laboratory results as given in paper PMC8757366 (ACS Omega, 2021).
Square brackets hold non-standard residues; d marks the D form. Peptide text beside a SMILES is read from it. * marks the point of attachment. Phe(3,4-(OMe)2) = COc1ccc(C[C@H](N)C(=O)O)cc1OC; Phe(F5) = N[C@@H](Cc1c(F)c(F)c(F)c(F)c1F)C(=O)O; Lys(Et,iPr) = CCN(CCCC[C@H](N)C(=O)O)C(C)C; Cha = N[C@@H](CC1CCCCC1)C(=O)O; Nicotinoyl = O=C(c1cccnc1)*; X1 = Nc1cc(C(=O)*)ccc1Br

Columns and labels:
CBX5 chromodomain = CBX5 chromodomain (Homo sapiens, UniProt P45973); assay: TR-FRET competition assay, CBX5; assay type: binding; conditions: for affinity improvement toward CBX5 over UNC5191 by TR-FRET: compared to UNC5191; for selectivity for CBX5 over CBX7: from TR-FRET IC50 values
How it was run: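 Competition of biotinylated peptide tracer P42 from His-tagged chromodomain: CBX5 30 nM with 30 nM tracer, MPP8 25 nM with 50 nM tracer. Detection with 10 nM ULight-anti-6xHis and 2 nM Eu-streptavidin in 20 mM Tris pH 7.5, 150 mM NaCl, 0.05% Tween 20, 2 mM DTT. 1 h equilibration in dark; 665/615 nm ratio. 0–100% scale against DMSO and 100 μM UNC5241. Four-parameter IC50 fit; mean ± SD of three replicates.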

CBX5 (HP1α) chromodomain = CBX5 (HP1α) chromodomain (Homo sapiens, UniProt P45973); assay: Isothermal titration calorimetry; assay type: binding; conditions: for Kd: CBX5 ITC Kd, 25 °C
How it was run: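 Run at 25 °C in 25 mM Tris–HCl pH 7.5, 150 mM NaCl, 2 mM β-mercaptoethanol. His-tagged chromodomain expressed in E. coli and purified by Ni affinity and size exclusion; concentration by Edelhoch method. Typically 50 μM protein with 0.5 mM compound or 100 μM with 1.0 mM, always 10:1. One 0.2 μL injection, then 26 × 1.5 μL at 180 s spacing; first point deleted; one-site fit. Mean ± SD of at least two replicates.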

Sequence of CBX5 (HP1α) chromodomain (P45973 18-75): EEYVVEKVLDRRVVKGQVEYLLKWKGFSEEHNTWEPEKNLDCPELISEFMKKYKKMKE
Sequence of CBX5 chromodomain (P45973 18-75): as above

CCN(CCCC[C@H](NC(=O)[C@H](CC(C)C)NC(=O)[C@H](C)NC(=O)[C@H](Cc1c(F)c(F)c(F)c(F)c1F)NC(=O)c1cccnc1)C(=O)N[C@@H](CO)C(N)=O)C(C)C [UNC4869, N-((8S,11S,14S,17S)-8-(((S)-1-Amino-3-hydroxy-1-oxopropan-2-yl)carbamoyl)-3-ethyl-11-isobutyl-2,14-dimethyl-10,13,16-trioxo-18-(perfluorophenyl)-3,9,12,15-tetraazaoctadecan-17-yl)nicotinamide] (Nicotinoyl-[Phe(F5)]AL[Lys(Et,iPr)]S-NH2)
affinity improvement toward CBX5 over UNC5191 by TR-FRET (CBX5 chromodomain): about 3 fold | selectivity for CBX5 over CBX7 (CBX5 chromodomain): 26 fold

CCN(CCCC[C@H](NC(=O)[C@H](CC(C)C)NC(=O)[C@H](C)NC(=O)[C@H](Cc1ccccc1)NC(=O)c1cccnc1)C(=O)N[C@@H](CO)C(N)=O)C(C)C [UNC5191, N-((8S,11S,14S,17S)-8-(((S)-1-Amino-3-hydroxy-1-oxopropan-2-yl)carbamoyl)-3-ethyl-11-isobutyl-2,14-dimethyl-10,13,16-trioxo-18-phenyl-3,9,12,15-tetraazaoctadecan-17-yl)nicotinamide] (Nicotinoyl-FAL[Lys(Et,iPr)]S-NH2)
Kd (CBX5 (HP1α) chromodomain; one site binding model): 6.93 ± 0.82 µM

CCN(CCCC[C@H](NC(=O)[C@H](CC(C)C)NC(=O)[C@H](C)NC(=O)[C@H](CC1CCCCC1)NC(=O)c1cccnc1)C(=O)N[C@@H](CO)C(N)=O)C(C)C [UNC6383, N-((8S,11S,14S,17S)-8-(((S)-1-Amino-3-hydroxy-1-oxopropan-2-yl)carbamoyl)-18-cyclohexyl-3-ethyl-11-isobutyl-2,14-dimethyl-10,13,16-trioxo-3,9,12,15-tetraazaoctadecan-17-yl)nicotinamide] (Nicotinoyl-[Cha]AL[Lys(Et,iPr)]S-NH2)
selectivity for CBX5 over CBX7 (CBX5 chromodomain): 11 fold

CCN(CCCC[C@H](NC(=O)[C@H](Cc1ccccc1)NC(=O)[C@H](C)NC(=O)[C@H](Cc1ccccc1)NC(=O)c1cccnc1)C(=O)N[C@@H](CO)C(N)=O)C(C)C [UNC6384, N-((8S,11S,14S,17S)-8-(((S)-1-Amino-3-hydroxy-1-oxopropan-2-yl)carbamoyl)-11-benzyl-3-ethyl-2,14-dimethyl-10,13,16-trioxo-18-phenyl-3,9,12,15-tetraazaoctadecan-17-yl)nicotinamide] (Nicotinoyl-FAF[Lys(Et,iPr)]S-NH2)
Kd (CBX5 (HP1α) chromodomain; one site binding model): 3.38 µM

CCN(CCCC[C@H](NC(=O)[C@H](Cc1ccc(OC)c(OC)c1)NC(=O)[C@H](C)NC(=O)[C@H](Cc1ccccc1)NC(=O)c1cccnc1)C(=O)N[C@@H](CO)C(N)=O)C(C)C [UNC6392, N-((8S,11S,14S,17S)-8-(((S)-1-Amino-3-hydroxy-1-oxopropan-2-yl)carbamoyl)-11-(3,4-dimethoxybenzyl)-3-ethyl-2,14-dimethyl-10,13,16-trioxo-18-phenyl-3,9,12,15-tetraazaoctadecan-17-yl)nicotinamide] (Nicotinoyl-FA[Phe(3,4-(OMe)2)][Lys(Et,iPr)]S-NH2)
Kd (CBX5 (HP1α) chromodomain; one site binding model): 1.27 µM | potency for CBX5 relative to UNC6384 by ITC (CBX5 (HP1α) chromodomain; ITC Kd compared to UNC6384): 2 fold

CCN(CCCC[C@H](NC(=O)[C@H](Cc1ccc(OC)c(OC)c1)NC(=O)[C@H](C)NC(=O)[C@H](CC1CCCCC1)NC(=O)c1ccc(Br)c(N)c1)C(=O)N[C@@H](CO)C(N)=O)C(C)C [UNC7047, 3-Amino-N-((8S,11S,14S,17S)-8-(((S)-1-amino-3-hydroxy-1-oxopropan-2-yl)carbamoyl)-18-cyclohexyl-11-(3,4-dimethoxybenzyl)-3-ethyl-2,14-dimethyl-10,13,16-trioxo-3,9,12,15-tetraazaoctadecan-17-yl)-4-bromobenzamide] (X1-[Cha]A[Phe(3,4-(OMe)2)][Lys(Et,iPr)]S-NH2)
IC50 (CBX5 chromodomain): 0.079 ± 0.04 µM | affinity improvement toward CBX5 over UNC5191 by TR-FRET (CBX5 chromodomain): 80 fold | Kd (CBX5 (HP1α) chromodomain; mean ± SD of three replicates): 0.237 ± 0.068 µM | potency for CBX5 relative to UNC5191 by ITC (CBX5 (HP1α) chromodomain; ITC Kd compared to UNC5191): 30 fold
